High-throughput results as filed in PubChem BioAssay.
VIM-2 inhibitor: VIM-2 metallo-beta-lactamase inhibitors, primary screen, biochemical, epi-absorbance readout, Pseudomonas aeruginosa enzyme; AID 1527, 2009; inhibition, % at 5.6 µM; hit rate 0.89% among 290,000; purified VIM-2, nitrocefin hydrolysis, epi-absorbance fluorescence;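 active = inhibition above the mean of all tested compounds plus 3 SD, cutoff set per screening run, cut at about 7.5% in these data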;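 also: red hydrolysis product quenches plate fluorescence so inhibitors raise well fluorescence; 0% = enzyme with DMSO and 100% = DMSO without enzyme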
PHOSPHO1 inh: PubChem AID 1565. inhibition, % at 13.3 µM. hit rate 1.1% among 290,000. recombinant PHOSPHO1, absorbance phosphatase assay. Phosphoethanolamine/phosphocholine phosphatase (Homo sapiens), Q8TCT1; in the data active = inhibition above about 60%
Target sequence (Q8TCT1 whole entry, looked up): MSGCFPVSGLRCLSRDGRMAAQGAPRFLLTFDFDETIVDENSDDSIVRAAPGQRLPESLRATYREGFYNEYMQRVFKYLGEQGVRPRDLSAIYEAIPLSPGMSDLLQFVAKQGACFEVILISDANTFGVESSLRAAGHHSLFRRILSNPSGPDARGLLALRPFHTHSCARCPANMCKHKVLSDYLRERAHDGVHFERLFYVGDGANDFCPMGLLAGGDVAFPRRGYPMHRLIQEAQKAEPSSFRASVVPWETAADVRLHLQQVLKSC
IMP-1 inhibitor: IMP-1 metallo-beta-lactamase inhibitors, primary screen, biochemical, epi-absorbance readout, Pseudomonas aeruginosa enzyme. metallo-beta-lactamase IMP-1 (Pseudomonas aeruginosa). inhibition, % at 5.6 µM. purified IMP-1, nitrocefin hydrolysis, epi-absorbance fluorescence. hit rate 0.45% among 290,000;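 active = inhibition above the mean plus 3 SD of all compounds in the same screening run, cut at about 4.5% in these data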;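 also: 0% = IMP-1 with DMSO and 100% = DMSO wells lacking enzyme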
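System: purified IMP-1; amount: IMP-1 0.2 nM before substrate addition; compound: single dose, 5.6 µM; times: 25 °C, 15 min preincubation, 25 min reaction; signal: Epi-absorbance via hydrolysed-nitrocefin quenching of white-plate fluorescence, 480/530 nm, EDTA stop; benchmarks: DMSO with and without IMP-1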
Yeast superoxide: reduction of superoxide in aged yeast, primary screen, HTS. S. cerevisiae aged cells, superoxide DHE fluorescence; hits give low values. superoxide response (% of plate mean), % at 10 µM. hit rate 0.18% among 330,000. AID 2690, 2010;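 active = superoxide response under a set limit, about three screen SD below normal, cut at about 65% in these data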;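 also: yeast aged for seven days with compound at 30 °C before DHE staining; 100% = average MFI of all compound-treated wells on the plate with controls excluded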
PvdQ inh: P. aeruginosa PvdQ acylase inhibitors, primary screen, biochemical, fluorescence, plate reader and imaging, single point. inhibition, % at 10 µM. AID 488965, 2010. purified PvdQ acylase. hit rate 0.063% among 340,000; in the data active = inhibition above about 30%, passing the limit was not always enough;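 also: 0% = vehicle neutral wells and 100% = reference inhibitor wells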
Active calls of the source: *; nt = not tested or not shown. Shown are actives, neighbours in structure and some others; about 2.2% of the full set was active somewhere.

SMILES	VIM-2 inhibitor	PHOSPHO1 inh	IMP-1 inhibitor	Yeast superoxide	PvdQ inh
CCOC(=O)/C(C#N)=N/Nc1ccccc1C#N	-2.8	-6.2	-2.7	113.6	4.4
CCCn1ncc(CN2CCC(n3nccc3NC(=O)CCc3ccccc3)CC2)c1C	-0.9	19.1	-2.9	72.6	-12.6
O=C(N/N=C/c1ccncc1)c1cc2ccccc2cc1O	-2.9	61.0*	-3.4	96.5	-2.3
Cc1cc(C)nc(-n2nc(C)cc2NC(=O)CN2CCCC2)n1	1.6	40.0	-4.5	92.5	-2.5
COc1cc(OC)cc(C(=O)Nc2ccccc2C(=O)NC2CC2)c1	nt	nt	nt	110.0	-14.4
Cc1c(Br)c(-c2n[nH]c(=S)n2Cc2ccco2)nn1C	0.8	-20.2	-1.5	88.6	-9.0
C[C@H](NS(=O)(=O)c1ccc(Cl)cc1)C(=O)OCC(=O)NCCc1ccc(S(N)(=O)=O)cc1	nt	nt	nt	nt	-11.2
CCOC(=O)C1(Cc2ccccc2)CCCN(CCCn2cccn2)C1 (configuration not stated)	-0.2	64.2*	-3.8	106.0	-11.8
COc1ccc(-n2c(SCC(=O)NCC3CCCO3)nc3ccccc32)cc1 (configuration not stated)	-2.8	77.7*	-4.3	86.7	-16.4
CCOC(=O)Cc1csc2nc(-c3ccccc3)nn12	-2.9	25.4	-3.2	122.9	0.6
CC(C)C[C@@H](CNC(=O)OC(C)(C)C)NC(=O)c1nc[nH]c1C(=O)N[C@@H](CC(C)C)C(=O)CNC[C@H](CC(C)C)NC(=O)c1nc[nH]c1C(=O)N[C@@H](Cc1c[nH]c2ccccc12)C(=O)OC(C)(C)C	nt	nt	nt	101.1	-6.1
O=C(c1ccc(S(=O)(=O)N2CCCCCC2)cc1)N1CCC(CN2C(=O)c3cccc4cccc(c34)C2=O)CC1	-3.8	1.7	5.2*	99.1	-10.2
Cc1ccc(S(=O)(=O)N2CCC(=O)N2)cc1	8.6*	-6.8	-0.2	87.4	-8.8
O=C(Nc1ccc(F)cc1)c1ccc(S(=O)(=O)N2CCOCC2)o1	-0.8	-0.8	-1.1	89.8	nt
O=C(CN1C(=O)NC(c2ccccc2)(c2ccccc2)C1=O)N1CCN(c2ccc(F)cc2)CC1	nt	nt	nt	83.2	-9.5
Cc1c(C(=O)OC(C)C)sc(NC(=O)c2cnccn2)c1C(=O)OC(C)C	nt	nt	nt	nt	4.9
CC(=O)c1c(-c2ccc(C)cc2)nc2c3ccccc3ccn12	-1.9	64.3*	-2.7	102.7	-15.2
COc1ccc(C2OCC(C)([N+](=O)[O-])CO2)cc1 (configuration not stated)	nt	nt	nt	nt	-4.9
O=C(O)c1cc(Cl)c(Cl)cc1C(=O)Nc1cccc2cccnc12	9.1*	-27.1	-3.4	95.7	-10.9
COC(=O)Cc1c(C)nc2nc(NCc3ccc(Cl)cc3)[nH]n2c1=O	-1.4	80.2*	-1.9	94.3	-5.7
CCc1ccc(C(c2c(C)nn(-c3ccccc3)c2N)c2c(C)nn(-c3ccccc3)c2N)cc1	-1.8	-10.5	-2.3	111.1	-11.2
CSc1ccccc1C(=O)NC1CCCC1	-4.0	69.5*	-3.6	95.9	1.5
CC1CCCN(C2=C(NS(=O)(=O)c3ccc(Br)cc3)C(=O)c3ccccc3C2=O)C1 (configuration not stated)	10.6*	12.3	1.4	268.8	-6.8
CCN(CC)C(=O)CSc1nnc(-c2ccccc2)n1N	0.3	8.7	-2.2	98.0	-11.7
Cc1ccc(N(CC(=O)NCc2ccc(F)cc2)S(=O)(=O)c2c(C)nn(C)c2C)cc1	-1.9	61.6*	-6.4	92.9	-9.1
SMILES	VIM-2 inhibitor	PHOSPHO1 inh	IMP-1 inhibitor	Yeast superoxide	PvdQ inh
Cc1cc(C(=O)O)c(CSCc2cc(C(=O)O)oc2C)o1	-3.0	76.1*	-3.2	97.7	-2.9
Cc1ccccc1C(=O)N1CCN=C1SCc1ccc([N+](=O)[O-])cc1	2.7	68.5*	1.4	92.1	2.6
O=C1/C(=C/C=C/c2ccccc2)Oc2c1ccc(O)c2CN1CCN(CCO)CC1	-2.3	31.6	-0.9	88.4	1.0
COc1ccc2c(c1)cc(C(=O)N[C@@H](CCSC)C(=O)N1CCC[C@H]1C(=O)O)n2C	11.9*	33.8	-3.1	152.4	-11.3
O=C(CN1C(=O)/C(=C/c2ccc(F)cc2)SC1=S)NC1CCS(=O)(=O)C1 (configuration not stated)	0.9	52.8	10.5*	84.2	1.0
COc1ccc(OC)c(-n2c(-c3cc(-c4ccc(F)cc4)n[nH]3)n[nH]c2=S)c1	-1.9	90.7*	-3.1	93.0	0.7
C=C(C)C(=O)Oc1ccc(N2C(=O)[C@@H]3C4C=CC(C4)[C@@H]3C2=O)cc1	0.4	15.9	-1.5	102.2	-2.1
CCOC(=O)c1c(C)[nH]c(C(=O)N/N=C\c2ccccc2O)c1C	-1.1	3.0	-0.2	87.8	-3.9
Cc1c(OCC(=O)N2CCC(C(=O)O)CC2)ccc2c3c(c(=O)oc12)CCC3	9.9*	33.8	-3.0	89.9	-12.0
Cc1c(C(=O)OC(C)C(C)C[N+](C)(C)C)oc2ccccc12 (configuration not stated)	-1.3	86.8*	-0.8	103.4	-4.7
C=CCNc1nc(NC(C)(C)CO)nc(OC)n1	-2.1	14.4	-4.0	87.2	-8.4
O=C1/C(=C/c2ccc(N3CCCC3)cc2)NC(=S)N1C1CC1	-3.2	102.0*	-3.9	98.7	5.3
COC(=O)c1ccc(NC(=O)Cn2nc(C(=O)Nc3ccc(C)cc3)ccc2=O)cc1	-0.3	33.2	11.3*	124.2	-7.6
O=c1c2c3n(c(=S)nc2[nH]n1-c1ccccc1)CCCCC3	-1.3	82.4*	-3.0	118.9	-15.6
CCOC(=O)/C(C#N)=C/c1c(N2CCN(CC)CC2)nc2c(C)cccn2c1=O	2.9	6.2	0.6	120.0	-11.1
C/C(CC(=O)NCc1ccco1)=N\NC(=O)c1ccc([N+](=O)[O-])cc1Cl	-3.4	28.0	-3.4	103.5	-0.2
Cn1c(CCc2ccccc2)n[nH]c1=S	-6.5	-50.6	-4.0	109.6	2.0
CCCSc1ccc([C@@H]2[C@@H]3C(=O)N(C)C(=O)[C@@H]3[C@]3(C(=O)OC)CCCN23)cc1OC	nt	nt	nt	93.1	4.5
OCCN(CCO)CC(O)CN(c1ccccc1)c1ccccc1 (configuration not stated)	-0.6	11.6	-2.2	114.5	-7.4
O=C(COC(=O)c1ccccc1Br)NCCC1=CCCCC1	-1.6	6.6	-3.0	103.2	-8.3
CC(Sc1nnc(C2CC2)n1-c1ccccc1)C(=O)N1CCCC1 (configuration not stated)	nt	nt	nt	nt	-6.4
COC(=O)c1cc(OC)c(OC)cc1NC(=O)c1ccc(C)o1	9.2*	7.1	-3.0	114.7	-17.1
CCOc1ccc(-c2csc(N)c2C(=O)OC)cc1	-3.9	61.5*	-0.4	105.1	-21.6
Cc1cccc(C(c2c(C)nn(-c3ccccc3)c2N)c2c(C)nn(-c3ccccc3)c2N)c1	-0.6	97.2*	-0.9	100.9	-12.5
O=C(CSc1ncn(-c2ccccc2)n1)Nc1ccc2c(c1)OCCO2	-1.5	62.1*	-4.0	125.2	-4.9
COc1ccccc1C(=O)NNC(=O)c1ccccc1F	-1.6	-26.5	8.6*	101.7	-1.9
